The values that follow come from ChEMBL document CHEMBL3351316, “Scaffold hopping approach on the route to selective tankyrase inhibitors” (Eur J Med Chem, 2014).

Assay [1] addresses T1, Poly [ADP-ribose] polymerase tankyrase-2 (Homo sapiens, UniProt Q9H2K2).
T1 sequence (Q9H2K2 whole entry): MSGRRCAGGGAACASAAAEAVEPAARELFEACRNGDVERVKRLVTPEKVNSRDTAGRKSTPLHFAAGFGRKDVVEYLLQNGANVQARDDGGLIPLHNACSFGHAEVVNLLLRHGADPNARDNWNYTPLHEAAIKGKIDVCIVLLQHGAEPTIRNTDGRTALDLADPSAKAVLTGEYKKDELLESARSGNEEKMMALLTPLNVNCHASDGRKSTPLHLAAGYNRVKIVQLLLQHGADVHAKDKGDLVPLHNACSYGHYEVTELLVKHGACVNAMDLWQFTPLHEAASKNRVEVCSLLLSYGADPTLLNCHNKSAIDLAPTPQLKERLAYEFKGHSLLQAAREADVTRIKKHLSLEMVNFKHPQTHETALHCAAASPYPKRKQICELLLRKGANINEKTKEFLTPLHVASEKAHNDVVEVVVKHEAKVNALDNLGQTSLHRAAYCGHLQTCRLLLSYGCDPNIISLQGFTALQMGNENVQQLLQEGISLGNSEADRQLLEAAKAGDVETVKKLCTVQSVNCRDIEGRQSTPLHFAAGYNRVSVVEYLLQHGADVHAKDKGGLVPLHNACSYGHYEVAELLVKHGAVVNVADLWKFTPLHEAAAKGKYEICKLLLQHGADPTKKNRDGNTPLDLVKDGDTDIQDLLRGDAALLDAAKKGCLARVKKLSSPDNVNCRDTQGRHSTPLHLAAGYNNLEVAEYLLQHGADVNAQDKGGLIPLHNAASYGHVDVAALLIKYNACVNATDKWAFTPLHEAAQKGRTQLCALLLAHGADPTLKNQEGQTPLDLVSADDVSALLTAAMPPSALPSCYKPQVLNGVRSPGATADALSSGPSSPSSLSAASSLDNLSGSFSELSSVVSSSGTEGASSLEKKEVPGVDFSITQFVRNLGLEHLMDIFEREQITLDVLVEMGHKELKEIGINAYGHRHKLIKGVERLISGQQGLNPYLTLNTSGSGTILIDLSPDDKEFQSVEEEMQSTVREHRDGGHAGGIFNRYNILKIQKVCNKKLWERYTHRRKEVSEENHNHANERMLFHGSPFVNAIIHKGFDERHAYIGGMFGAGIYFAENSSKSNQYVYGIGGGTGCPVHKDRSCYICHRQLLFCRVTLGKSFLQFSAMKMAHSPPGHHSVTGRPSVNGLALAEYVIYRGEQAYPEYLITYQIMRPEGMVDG
Put plainly: Inhibition of GST-tagged human recombinant TNKS2 incubated for 1 hr using NAD+, biotinylated NAD+ and activated DNA by luminescence based assay.

Assay [2] addresses T2, Protein mono-ADP-ribosyltransferase PARP10 (Homo sapiens) (UniProt Q53GL7).
T2 sequence (whole entry): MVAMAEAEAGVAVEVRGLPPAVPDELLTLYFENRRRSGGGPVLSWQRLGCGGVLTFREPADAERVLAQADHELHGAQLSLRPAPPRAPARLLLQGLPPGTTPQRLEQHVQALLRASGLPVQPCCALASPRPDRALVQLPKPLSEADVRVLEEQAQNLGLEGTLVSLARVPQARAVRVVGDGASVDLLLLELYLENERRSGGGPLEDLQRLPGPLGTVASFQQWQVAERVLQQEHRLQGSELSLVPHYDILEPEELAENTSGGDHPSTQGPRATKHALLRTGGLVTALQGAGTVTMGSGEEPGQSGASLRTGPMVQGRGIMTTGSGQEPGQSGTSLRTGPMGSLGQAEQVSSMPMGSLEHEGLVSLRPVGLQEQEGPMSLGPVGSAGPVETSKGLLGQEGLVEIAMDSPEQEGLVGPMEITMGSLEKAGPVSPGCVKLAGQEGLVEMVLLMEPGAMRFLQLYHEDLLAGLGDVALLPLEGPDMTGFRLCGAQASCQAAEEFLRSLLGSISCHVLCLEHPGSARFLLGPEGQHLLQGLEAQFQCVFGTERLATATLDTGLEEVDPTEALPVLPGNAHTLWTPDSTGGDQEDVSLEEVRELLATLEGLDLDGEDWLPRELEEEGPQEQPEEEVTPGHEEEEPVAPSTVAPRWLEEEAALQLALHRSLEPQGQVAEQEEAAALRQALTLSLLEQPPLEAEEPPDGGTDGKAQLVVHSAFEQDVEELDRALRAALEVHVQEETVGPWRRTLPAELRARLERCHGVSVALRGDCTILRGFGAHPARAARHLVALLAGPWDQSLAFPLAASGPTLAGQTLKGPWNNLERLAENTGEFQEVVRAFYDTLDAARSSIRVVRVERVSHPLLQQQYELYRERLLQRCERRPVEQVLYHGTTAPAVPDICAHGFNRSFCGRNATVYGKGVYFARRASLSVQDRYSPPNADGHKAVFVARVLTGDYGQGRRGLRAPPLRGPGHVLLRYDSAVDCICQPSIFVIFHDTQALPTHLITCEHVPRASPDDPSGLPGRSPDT
Put plainly: Inhibition of human recombinant PARP10 at 10 uM incubated for 1 hr using NAD+, biotinylated NAD+ and activated DNA by luminescence based assay. Put shortly:
(§1)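 Recombinant PARP enzyme reactions were run in duplicate for 1 h at rt on histone-coated plates in Tris·HCl pH 8.0 buffer with NAD+, biotinylated NAD+ and activated DNA. Detection used streptavidin-HRP for 30 min at rt, then a chemiluminescent developer. % inhibition = 100 − % activity, scaled between the no-compound (100%) and no-enzyme (0%) signals.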

In assay [3] the target is Poly [ADP-ribose] polymerase 2 (Homo sapiens) (UniProt Q9UGN5). Put plainly: Inhibition of human recombinant PARP2 incubated for 1 hr using histone substrate at 1 uM by luminescence based assay. An outline of the steps:
as §1

By IC50 is commonly meant the concentration at which inhibition is half-maximal. By inhibition is commonly meant the percentage by which the read-out fell short of the control.

Chain of Poly [ADP-ribose] polymerase 2 (Homo sapiens) (Q9UGN5 whole entry): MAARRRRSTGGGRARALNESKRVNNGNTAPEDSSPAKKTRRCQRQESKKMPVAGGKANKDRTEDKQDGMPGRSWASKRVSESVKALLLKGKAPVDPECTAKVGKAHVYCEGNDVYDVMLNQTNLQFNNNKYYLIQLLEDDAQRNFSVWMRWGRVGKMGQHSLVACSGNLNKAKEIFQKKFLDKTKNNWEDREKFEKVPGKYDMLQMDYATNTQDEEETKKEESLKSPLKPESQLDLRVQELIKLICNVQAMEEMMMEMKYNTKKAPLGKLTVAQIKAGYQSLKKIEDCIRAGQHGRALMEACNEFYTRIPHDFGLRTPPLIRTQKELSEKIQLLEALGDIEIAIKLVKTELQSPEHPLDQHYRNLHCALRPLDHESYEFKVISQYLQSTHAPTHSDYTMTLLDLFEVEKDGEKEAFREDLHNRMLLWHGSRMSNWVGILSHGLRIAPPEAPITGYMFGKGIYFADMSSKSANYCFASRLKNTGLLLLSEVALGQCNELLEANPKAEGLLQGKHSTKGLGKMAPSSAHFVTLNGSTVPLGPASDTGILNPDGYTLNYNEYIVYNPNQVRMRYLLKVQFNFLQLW

Turning to `CC(C)(C)c1ccc(-c2nc3c(sc4ccccc43)c(=O)[nH]2)cc1`, in assay [1], the IC50 was 0.0286 µM. The values for the inhibition in assay [2] and in assay [3] were 3% and 4%, respectively.
